TNAP inh no acc: TNAP (human) inhibition, acceptor-free conditions; P05186; purified TNAP, CDP-star luminescence, 30 min; inhibition, % at 20 µM; 200,000 compounds, 0.26% hits;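 active = tissue-nonspecific alkaline phosphatase inhibition above about 50% at 20 µM in the single-dose screen, limit read from the data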;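 note: 0% = DMSO negative control and 100% = EDTA positive control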
Target sequence (P05186 whole entry, looked up): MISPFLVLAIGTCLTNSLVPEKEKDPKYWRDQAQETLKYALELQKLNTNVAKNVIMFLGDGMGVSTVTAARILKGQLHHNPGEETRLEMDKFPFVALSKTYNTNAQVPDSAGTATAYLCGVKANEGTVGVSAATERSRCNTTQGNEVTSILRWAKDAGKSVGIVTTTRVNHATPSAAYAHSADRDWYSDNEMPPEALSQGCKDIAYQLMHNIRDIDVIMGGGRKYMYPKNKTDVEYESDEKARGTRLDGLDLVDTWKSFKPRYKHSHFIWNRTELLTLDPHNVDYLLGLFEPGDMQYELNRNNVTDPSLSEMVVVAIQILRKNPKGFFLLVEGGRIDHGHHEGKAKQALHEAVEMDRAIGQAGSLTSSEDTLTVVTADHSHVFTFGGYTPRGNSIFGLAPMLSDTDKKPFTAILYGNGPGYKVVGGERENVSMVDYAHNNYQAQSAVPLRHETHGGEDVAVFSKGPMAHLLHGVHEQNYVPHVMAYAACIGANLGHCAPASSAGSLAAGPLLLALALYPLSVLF
TNAP act hi DEA: TNAP (human) activation, high acceptor | P05186 | purified TNAP, CDP-star luminescence, 1 M DEA, 30 min; hits give high values; 0 = EDTA background, 1 = DMSO-only activity | activation factor at 20 µM | 200,000 tested, under 10 active;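 active = activation factor at least 2 at 20 µM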
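Control set: EDTA negative control, DMSO positive control / Assay system: human TNAP / Quantity: TNAP 1/800 final / Evaluation: TNAP activation factor scaled between EDTA and DMSO control wells / Measured by: luminescent substrate turnover signal / Compound dosing: one dose, 20 µM / Times: 30 min enzyme reaction at room temperature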
TNAP inh hiacc: blocks human TNAP under high phosphate acceptor concentration; AID 1135; purified TNAP, CDP-star luminescence, 1 M DEA; P05186; inhibition, % at 20 µM; 200,000 compounds, 0.03% hits;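 active = over 50% inhibition of tissue-nonspecific alkaline phosphatase at 20 µM in the single-dose screen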;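 note: plate controls were DMSO wells for no effect and EDTA-quenched wells as full inhibition for full effect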
Lmaj promast: inhibitors of Leishmania major promastigote growth; inhibition, % at 10 µM; 200,000 compounds, 9% hits; Leishmania major promastigotes, resazurin fluorescence viability; in the data active = inhibition above about 50%;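 note: promastigotes grown with compound for 44 hours at 28 °C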
HCT116 bCat-KO: beta-catenin-lacking colon tumor cell growth suppression. HCT116 beta-catenin knockout viability, CellTiter-Glo, 60 h; hits give low values. viability, % at 10 µM. 140,000 compounds, 1.5% hits;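 active = viability at or under a set limit, the compound median less 4 SD, cut at about 6% in these data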;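 note: 0% = Hyamine 1622 control at 20 µM and 100% = untreated cell control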
PTEN del growth: suppresses growth of cells with PTEN deletion; HCT116 PTEN-null viability, CellTiter-Glo, 60 h; hits give low values; viability, % at 10 µM; 140,000 compounds, 1.2% hits;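 active = viability at or below a set limit, 4 SD under the median of all tested compounds, cut at about 3.7% in these data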;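 note: PTEN knockout HCT116 line with beta catenin targeted HCT116 as companion control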
An asterisk follows results filed as active; nt = no result shown. The list is not random: actives were taken first. Their share in the collection is about 9.6%.

SMILES	TNAP inh no acc	TNAP act hi DEA	TNAP inh hiacc	Lmaj promast	HCT116 bCat-KO	PTEN del growth
COc1cc(C(=O)Nc2c(C)cc(C)cc2C)c([N+](=O)[O-])cc1OC	-11	1	-3	1	98	91
Cc1cc(C)n(-c2nc(NCCC(C)C)c3c4c(sc3n2)COC(C)(C)C4)n1	-77	1.1	-12	71*	3.6*	4
O=C(COC(=O)CC1CC2CCC1C2)Nc1ccc(F)cc1 (stereo unspecified)	-8	1	-4	-9	nt	nt
Cc1cc(C(=O)CSc2ccc3c(c2)OCCO3)c(C)n1C1CC1	-16	1	-2	5	87	70
CCn1c(SCC(=O)Nc2cc(C)on2)nc2sc3c(c2c1=O)CCCC3	-6	1	0	0	14	2.3*
CCOc1ccc(C(=O)C(CN2CCOCC2)c2ccccc2)cc1 (stereo unspecified)	-6	1	-3	99*	3.1*	2.7*
Cc1sc2nc(CN3CCOCC3)[nH]c(=S)c2c1C	-2	1	4	-1	nt	nt
CC(NC(=O)c1ccco1)C(=O)OCC(=O)c1ccc(Cl)s1 (stereo unspecified)	-10	1	-1	0	nt	nt
CCOC(=O)c1ccc(NC(=S)N(CCN2CCCCCC2)Cc2cccs2)cc1	-12	1	-1	96*	nt	nt
CC(C)=C(NC(=O)c1ccccc1)C(=O)NCc1ccccc1	-14	1.1	-6	-4	nt	nt
OCC1(CCCc2ccccc2)CCN(Cc2cc(F)ccc2F)CC1	-10	1.1	-11	83*	nt	nt
Cc1ccccc1N=Nc1c(C)[nH]n(C(N)=S)c1=O	-11	0.9	7	53*	90	94
COc1ccc(OC)c(NS(=O)(=O)c2cc(OC)ccc2OC)c1	-1	1	-2	87*	92	89
CCn1c2ccccc2c2cc(CN3CCN(C(=O)c4ccco4)CC3)ccc21	-10	1.1	-8	12	83	81
O=c1c2nnn(Cc3ccc(Cl)cc3)c2ncn1Cc1ccc(F)cc1	-7	1	0	-2	88	82
Cc1ccc(CN2CCC(c3nc4ccc(Cl)cc4[nH]3)CC2)cc1	-8	1.1	-6	92*	18	17
Cc1ccc(S(=O)(=O)NN2C(=O)c3ccccc3NC2c2ccco2)cc1 (stereo unspecified)	-19	1	-5	-1	nt	nt
CCc1ccc(NC(=S)N2CCCCCCC2)cc1	-6	1.1	-8	56*	nt	nt
O=C(CSc1nncc2ccccc12)N1CCCCC1	-6	1	-4	-2	nt	nt
O=C(COc1ccc(NS(=O)(=O)c2ccc(F)cc2)cc1)N1CCOCC1	-6	1	-4	1	nt	nt
CCCCNC(=O)/C(C#N)=C/c1ccc(C(=O)OC)cc1	-3	1	3	24	nt	nt
COc1ccccc1NS(=O)(=O)c1cccc(C(=O)N/N=C/c2ccc(N3CCOCC3)cc2)c1	-13	1.1	-5	52*	91	90
COc1ccc(C(CC(=O)NCc2ccccc2)Sc2n[nH]c(-c3ccccc3)n2)cc1 (stereo unspecified)	-2	1	-3	-3	89	97
Cc1ccc(Nc2c(-c3ccccn3)nc3cccc(C)n23)cc1	-67	1.1	-10	101*	nt	nt
CC12CCC(c3c(C(=O)Nc4nccs4)nn(-c4ccccc4)c31)C2(C)C (stereo unspecified)	-7	1	-4	100*	1.4*	1.6*
SMILES	TNAP inh no acc	TNAP act hi DEA	TNAP inh hiacc	Lmaj promast	HCT116 bCat-KO	PTEN del growth
O=C(CSc1n[nH]c(-c2ccccc2Cl)n1)NCc1cccc(C(=O)O)c1	93*	1	0	-9	nt	nt
CN1CCN(C(=O)CCn2nc(-c3ccccc3)c3ccccc3c2=O)CC1	-8	1	-3	54*	95	91
COc1ccccc1CN1CCNC(=O)C1CC(=O)NCCOc1cccnc1 (stereo unspecified)	-9	1	-4	-5	nt	nt
CN(CCCNC(=O)CSc1cc(=O)n(C)c2ccc(Cl)cc12)Cc1ccccc1	2	1	0	58*	nt	nt
NS(=O)(=O)c1ccc(NC(=O)COC(=O)CCC2CCCCC2)cc1	2	1	1	-6	95	96
COc1ccc(C)cc1S(=O)(=O)Nc1ccc(F)cc1	-8	1	-2	31	79	82
COc1cc(C(Nc2ccccn2)c2ccc3ccc(C)nc3c2O)cc(OC)c1O (stereo unspecified)	18	1.1	-6	94*	2.9*	2.5*
Cc1cc(NC(=O)CCC(=O)N(Cc2ccco2)C(C(=O)NC2CCCCC2)c2cccs2)no1 (stereo unspecified)	-10	1.1	-5	-2	nt	nt
COc1ccc(/C=N/NC(=O)c2nn(-c3ccccc3)c(=O)c3c(N)scc23)cc1	7	0.9	7	83*	50	36
CCn1c(=O)cc(SCC(=O)N2CCN(C3CCCCC3)CC2)c2ccccc21	1	1	-3	51*	65	59
Cc1ccc(NCCC(=O)c2cccc([N+](=O)[O-])c2)c(C)c1	8	1	-2	97*	89	90
CSC1=C(C#N)C(c2ccncc2)C(C(=O)Nc2ccccc2)=C(C)N1 (stereo unspecified)	-15	1	-4	15	nt	nt
CN1CCN(CCOC2Cc3ccccc3Sc3ccc(Cl)cc32)CC1 (stereo unspecified)	-5	1	-4	66*	29	33
COc1ccc(Cl)cc1NC(=S)N(Cc1ccc(C(=O)O)cc1)Cc1ccc(OC)c(OC)c1	-4	1.1	-5	-4	nt	nt
O=C(NCCO)/C(=C\c1ccc([N+](=O)[O-])o1)NC(=O)c1ccccc1	-2	1	3	27	nt	nt
O=C(CSc1nnc(-c2ccco2)c(-c2ccco2)n1)Nc1ccccc1	-10	1	2	75*	90	95
COc1cccc(Oc2cncnc2-c2ccc(OC)cc2O)c1	-8	1	-3	93*	89	86
CCOC(=O)N1CCN(CCC(=O)Nc2ccc(Br)cc2)CC1	3	1	-2	4	91	92
CCC(=O)c1c[nH]c(C(=O)NCCCn2ccnc2)c1	-11	1	-4	2	101	91
O=C(NCc1ccccc1)NC1(C(=O)N2CCN(c3ccccc3)CC2)CCCCC1	-318	1.3	-32	54*	89	98
OCCN1CCN(c2nc(-c3ccccc3)c3cc(Cl)ccc3n2)CC1	-2	1	-1	10	73	71
CC(=O)C1=C(O)C(=O)N(c2ccc(Br)cn2)C1c1ccc(F)cc1 (stereo unspecified)	-3	1.1	-8	-4	nt	nt
Cc1cc2cc3c(cc2nc1SCc1ccc(C(=O)O)cc1)OCCO3	-7	1	4	-3	94	101
